ChEMBL document CHEMBL1255410, “Activity of the investigational fluoroquinolone finafloxacin against ciprofloxacin-sensitive and -resistant Acinetobacter baumannii isolates” (2010)
Converted amounts (≈) assume the structure as drawn.

Legend:
Assay type in all cases: functional
[1] = system: Acinetobacter baumannii; assay: Antimicrobial activity against Acinetobacter baumannii isolate 42 harboring GyrA Ser83-Leu mutation at pH 7.2
Method in brief: (§1)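 Agar dilution MIC on Mueller-Hinton agar. For the acidic condition, HCl was added to bring the agar to pH 5.8 before pouring the antibiotic plates, and the pH was checked after the agar set. The standard condition was pH 7.2. Both drugs' plates were made the same day from fresh medium, and MICs were read at the same time.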

[2] = system: Acinetobacter baumannii; assay: Antimicrobial activity against Acinetobacter baumannii isolate 49 harboring GyrA Ser83-Leu and ParC Ser80-Leu mutation at pH 7.2; method in brief: as §1
[3] = system: Acinetobacter baumannii; assay: Antimicrobial activity against Acinetobacter baumannii isolate 23 harboring GyrA Glu87-Gly mutation at pH 5.8
Method in brief: (§2)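 MIC by agar dilution on Mueller-Hinton agar acidified to pH 5.8 with HCl before antibiotic-containing plates were poured. Agar pH was rechecked once the agar had solidified. Isolates had characterized gyrA/parC genes. Plates for both drugs were made the same day from fresh media, and MICs were read in parallel with the standard-pH set.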

[4] = system: Acinetobacter baumannii; assay: Antimicrobial activity against Acinetobacter baumannii isolate 20 harboring GyrA Ser83-Leu mutation at pH 5.8; method in brief: as §2
[5] = system: Acinetobacter baumannii; assay: Antimicrobial activity against Acinetobacter baumannii isolate 50 harboring GyrA Ser83-Leu and ParC Ser80-Leu mutation at pH 7.2; method in brief: as §1
[6] = system: Acinetobacter baumannii; assay: Antimicrobial activity against Acinetobacter baumannii isolate 38 harboring GyrA Ser83-Leu mutation at pH 5.8; method in brief: as §1
[7] = system: Acinetobacter baumannii; assay: Antimicrobial activity against Acinetobacter baumannii isolate 36 harboring GyrA Ser83-Leu mutation at pH 7.2; method in brief: as §1
[8] = system: Acinetobacter baumannii; assay: Antimicrobial activity against Acinetobacter baumannii isolate 51 harboring GyrA Ser83-Leu and ParC Ser80-Leu mutation at pH 7.2; method in brief: as §1
[9] = system: Acinetobacter baumannii; assay: Antimicrobial activity against Acinetobacter baumannii isolate 12 at pH 7.2
Method in brief: (§3)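 MIC by agar dilution on Mueller-Hinton agar under standard conditions (pH 7.2), against isolates with characterized gyrA/parC genes. Agar pH was checked after solidifying. Plates for both drugs were prepared the same day from freshly made media, and MICs were determined simultaneously with the pH 5.8 set.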

[10] = system: Acinetobacter baumannii; assay: Antimicrobial activity against Acinetobacter baumannii isolate 3 at pH 5.8; method in brief: as §2
[11] = system: Acinetobacter baumannii; assay: Antimicrobial activity against Acinetobacter baumannii isolate 64 harboring GyrA Ser83-Leu and ParC Ser80-Leu mutation at pH 7.2
Method in brief: (§4)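 Agar dilution MIC on Mueller-Hinton agar under standard conditions (pH 7.2). Antibiotic-containing plates were made the same day from freshly prepared medium. Agar pH was checked after solidifying. Both fluoroquinolones were tested simultaneously against A. baumannii isolates with characterized gyrA/parC genes. MICs are in μg/ml.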

[12] = system: Acinetobacter baumannii; assay: Antimicrobial activity against Acinetobacter baumannii isolate 14 at pH 7.2; method in brief: as §3
[13] = system: Acinetobacter baumannii; assay: Antimicrobial activity against Acinetobacter baumannii isolate 28 harboring GyrA Ser83-Leu mutation at pH 7.2; method in brief: as §3
[14] = system: Acinetobacter baumannii; assay: Antimicrobial activity against Acinetobacter baumannii isolate 36 harboring GyrA Ser83-Leu mutation at pH 5.8; method in brief: as §1
[15] = system: Acinetobacter baumannii; assay: Antimicrobial activity against Acinetobacter baumannii isolate 31 harboring GyrA Ser83-Leu mutation at pH 7.2; method in brief: as §3
[16] = system: Acinetobacter baumannii; assay: Antimicrobial activity against Acinetobacter baumannii isolate 19 harboring GyrA Ser83-Leu mutation at pH 7.2; method in brief: as §3
[17] = system: Acinetobacter baumannii; assay: Antimicrobial activity against Acinetobacter baumannii isolate 63 harboring GyrA Ser83-Leu and ParC Glu84-Lys mutation at pH 5.8
Method in brief: (§5)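 Agar dilution MIC on Mueller-Hinton agar acidified to pH 5.8 with HCl before the antibiotic-containing plates were poured. Agar pH was checked after solidifying. Plates were made the same day from fresh medium. Both fluoroquinolones were tested simultaneously against A. baumannii isolates with characterized gyrA/parC genes. MICs are in μg/ml.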

[18] = system: Acinetobacter baumannii; assay: Antimicrobial activity against Acinetobacter baumannii isolate 44 harboring GyrA Ser83-Leu and ParC Glu84-Lys mutation at pH 5.8; method in brief: as §1
[19] = system: Acinetobacter baumannii; assay: Antimicrobial activity against Acinetobacter baumannii isolate 66 harboring GyrA Ser83-Leu mutation at pH 5.8; method in brief: as §5
[20] = system: Acinetobacter baumannii; assay: Antimicrobial activity against Acinetobacter baumannii isolate 7 at pH 7.2; method in brief: as §4
[21] = system: Acinetobacter baumannii; assay: Antimicrobial activity against Acinetobacter baumannii isolate 27 harboring GyrA Ser83-Leu mutation at pH 7.2; method in brief: as §3
[22] = system: Acinetobacter baumannii; assay: Antimicrobial activity against Acinetobacter baumannii isolate 54 harboring GyrA Ser83-Leu and ParC Ser80-Leu mutation at pH 5.8; method in brief: as §1
[23] = system: Acinetobacter baumannii; assay: Antimicrobial activity against Acinetobacter baumannii isolate 2 at pH 7.2; method in brief: as §3
[24] = system: Acinetobacter baumannii; assay: Antimicrobial activity against Acinetobacter baumannii isolate 48 harboring GyrA Ser83-Leu and ParC Ser80-Leu mutation at pH 5.8; method in brief: as §1
[25] = system: Acinetobacter baumannii; assay: Antimicrobial activity against Acinetobacter baumannii isolate 29 harboring GyrA Ser83-Leu mutation at pH 7.2; method in brief: as §3
[26] = system: Acinetobacter baumannii; assay: Antimicrobial activity against Acinetobacter baumannii isolate 22 harboring GyrA Ser83-Leu mutation at pH 7.2; method in brief: as §3
[27] = system: Acinetobacter baumannii; assay: Antimicrobial activity against Acinetobacter baumannii isolate 51 harboring GyrA Ser83-Leu and ParC Ser80-Leu mutation at pH 5.8; method in brief: as §1
[28] = system: Acinetobacter baumannii; assay: Antimicrobial activity against Acinetobacter baumannii isolate 25 harboring GyrA Ser83-Leu mutation at pH 5.8; method in brief: as §2
[29] = system: Acinetobacter baumannii; assay: Antimicrobial activity against Acinetobacter baumannii isolate 10 at pH 7.2; method in brief: as §3
[30] = system: Acinetobacter baumannii; assay: Antimicrobial activity against Acinetobacter baumannii isolate 56 harboring GyrA Ser83-Leu and ParC Ser80-Leu mutation at pH 7.2; method in brief: as §4
[31] = system: Acinetobacter baumannii; assay: Antimicrobial activity against Acinetobacter baumannii isolate 29 harboring GyrA Ser83-Leu mutation at pH 5.8; method in brief: as §2
[32] = system: Acinetobacter baumannii; assay: Antimicrobial activity against Acinetobacter baumannii isolate 55 harboring GyrA Ser83-Leu and ParC Ser80-Leu mutation at pH 5.8; method in brief: as §1
[33] = system: Acinetobacter baumannii; assay: Antimicrobial activity against Acinetobacter baumannii isolate 17 at pH 7.2; method in brief: as §3
[34] = system: Acinetobacter baumannii; assay: Antimicrobial activity against Acinetobacter baumannii isolate 53 harboring GyrA Ser83-Leu and ParC Ser80-Leu mutation at pH 5.8; method in brief: as §1
[35] = system: Acinetobacter baumannii; assay: Antimicrobial activity against Acinetobacter baumannii isolate 14 at pH 5.8; method in brief: as §2
[36] = system: Acinetobacter baumannii; assay: Antimicrobial activity against Acinetobacter baumannii isolate 11 at pH 5.8; method in brief: as §2
[37] = system: Acinetobacter baumannii; assay: Antimicrobial activity against Acinetobacter baumannii isolate 62 harboring GyrA Ser83-Leu and ParC Ser80-Leu mutation at pH 7.2; method in brief: as §4
[38] = system: Acinetobacter baumannii; assay: Antimicrobial activity against Acinetobacter baumannii isolate 8 at pH 5.8; method in brief: as §5
[39] = system: Acinetobacter baumannii; assay: Antimicrobial activity against Acinetobacter baumannii isolate 15 at pH 5.8; method in brief: as §2
[40] = system: Acinetobacter baumannii; assay: Antimicrobial activity against Acinetobacter baumannii isolate 35 harboring GyrA Ser83-Leu mutation at pH 5.8; method in brief: as §1
[41] = system: Acinetobacter baumannii; assay: Antimicrobial activity against Acinetobacter baumannii isolate 26 harboring GyrA Ser83-Leu mutation at pH 7.2; method in brief: as §3
[42] = system: Acinetobacter baumannii; assay: Antimicrobial activity against Acinetobacter baumannii isolate 9 at pH 7.2; method in brief: as §4

Structure (SMILES): N#Cc1c(N2C[C@@H]3NCCO[C@H]3C2)c(F)cc2c(=O)c(C(=O)O)cn(C3CC3)c12 [FINAFLOXACIN]
- MIC [1]: 16 µg/mL (≈ 40.2 µM)
- MIC [2]: 16 µg/mL (≈ 40.2 µM)
- MIC [3]: 1 µg/mL (≈ 2.51 µM)
- MIC [4]: 0.06 µg/mL (≈ 0.151 µM)
- MIC [5]: 16 µg/mL (≈ 40.2 µM)
- MIC [6]: 2 µg/mL (≈ 5.02 µM)
- MIC [7]: 16 µg/mL (≈ 40.2 µM)
- MIC [8]: 32 µg/mL (≈ 80.3 µM)
- MIC [9]: 1 µg/mL (≈ 2.51 µM)
- MIC [10]: 0.06 µg/mL (≈ 0.151 µM)
- MIC [11]: 64 µg/mL (≈ 161 µM)
- MIC [12]: 1 µg/mL (≈ 2.51 µM)
- MIC [13]: 16 µg/mL (≈ 40.2 µM)
- MIC [14]: 2 µg/mL (≈ 5.02 µM)
- MIC [15]: 16 µg/mL (≈ 40.2 µM)
- MIC [16]: 0.5 µg/mL (≈ 1.26 µM)
- MIC [17]: 2 µg/mL (≈ 5.02 µM)
- MIC [18]: 4 µg/mL (≈ 10 µM)
- MIC [19]: 2 µg/mL (≈ 5.02 µM)
- MIC [20]: 0.25 µg/mL (≈ 0.628 µM)
- MIC [21]: 16 µg/mL (≈ 40.2 µM)
- MIC [22]: 4 µg/mL (≈ 10 µM)
- MIC [23]: 0.5 µg/mL (≈ 1.26 µM)
- MIC [24]: 2 µg/mL (≈ 5.02 µM)
- MIC [25]: 32 µg/mL (≈ 80.3 µM)
- MIC [26]: 8 µg/mL (≈ 20.1 µM)
- MIC [27]: 2 µg/mL (≈ 5.02 µM)
- MIC [28]: 2 µg/mL (≈ 5.02 µM)
- MIC [29]: 0.25 µg/mL (≈ 0.628 µM)
- MIC [30]: 32 µg/mL (≈ 80.3 µM)
- MIC [31]: 4 µg/mL (≈ 10 µM)
- MIC [32]: 4 µg/mL (≈ 10 µM)
- MIC [33]: 1 µg/mL (≈ 2.51 µM)
- MIC [34]: 2 µg/mL (≈ 5.02 µM)
- MIC [35]: 0.25 µg/mL (≈ 0.628 µM)
- MIC [36]: 0.06 µg/mL (≈ 0.151 µM)
- MIC [37]: 64 µg/mL (≈ 161 µM)
- MIC [38]: 0.12 µg/mL (≈ 0.301 µM)
- MIC [39]: 0.12 µg/mL (≈ 0.301 µM)
- MIC [40]: 2 µg/mL (≈ 5.02 µM)
- MIC [41]: 16 µg/mL (≈ 40.2 µM)
- MIC [42]: 0.25 µg/mL (≈ 0.628 µM)
